Experimental data: ChEMBL document CHEMBL1139184, “Identification of a series of tetrahydroisoquinoline derivatives as potential therapeutic agents for breast cancer” (2007)
The source made the active and inactive calls. The rule behind the calls is not given here.

Key:
[1] = biological target: T1, Estrogen receptor (Homo sapiens) (UniProt P03372); assay: Displacement of ES2 ligand from human recombinant ERalpha relative to tamoxifen
T1 sequence (whole entry): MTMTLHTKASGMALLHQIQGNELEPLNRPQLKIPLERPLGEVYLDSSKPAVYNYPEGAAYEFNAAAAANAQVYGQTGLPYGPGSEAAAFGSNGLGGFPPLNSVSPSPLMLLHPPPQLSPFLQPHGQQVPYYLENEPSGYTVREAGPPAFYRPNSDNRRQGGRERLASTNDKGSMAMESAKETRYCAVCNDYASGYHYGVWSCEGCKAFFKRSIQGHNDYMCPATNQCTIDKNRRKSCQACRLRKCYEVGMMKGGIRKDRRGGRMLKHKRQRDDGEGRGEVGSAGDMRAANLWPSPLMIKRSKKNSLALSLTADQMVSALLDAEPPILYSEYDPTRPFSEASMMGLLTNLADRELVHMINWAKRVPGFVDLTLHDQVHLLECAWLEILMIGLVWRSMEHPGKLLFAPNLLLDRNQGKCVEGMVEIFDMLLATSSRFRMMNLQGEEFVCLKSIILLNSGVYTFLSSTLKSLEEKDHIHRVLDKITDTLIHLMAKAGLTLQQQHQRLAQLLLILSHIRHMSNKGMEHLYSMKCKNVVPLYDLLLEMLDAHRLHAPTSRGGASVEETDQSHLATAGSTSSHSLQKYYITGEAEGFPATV
Summary of the method: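 Fluorescence polarization competition assay. Recombinant hERa (7 nM) was preincubated with fluorescent estrogenic probe ES2 (1 nM) in screening buffer, then combined with serial DMSO dilutions of test molecule. After 1 h at room temperature, polarization was read (ex 495 nm, em 535 nm).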

[2] = test system: MCF7; assay: Enhancement of growth of estrogen receptor positive MCF7 cells at 5 uM after 48 hrs by MTT assay relative to DMSO; format: functional, cell-based; conditions: Homo sapiens
Summary of the method: (§1)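 Cells were seeded, left to attach for 24 h, then switched to phenol red-free DMEM with 5% charcoal-stripped FBS. After a further 24 h, compound was added at 5 µM in DMSO (final DMSO ≤0.1%) and incubated 48 h. Viability was read as absorbance at 570 nm by MTT-type kit and expressed relative to DMSO, mean of three determinations.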

[3] = biological target: T1, Estrogen receptor (Homo sapiens); assay: Agonist activity at human ERalpha in T47D cells assessed as enhancement of AP1-driven transactivation at 5 uM by luciferase reporter assay relative to DMSO; format: functional, cell-based
Summary of the method: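 T47D cells grown in RPMI 1640 + 10% FBS, plated in triplicate at 3 × 10⁵ cells/well in phenol red-free RPMI + 10% charcoal-stripped FBS. After 24 h, transfected with pCMV-hERa, AP1-Luc reporter and pCMV-β (β-gal normalisation). Compound at 5 µM or DMSO for 24 h. Luciferase read and normalised to β-gal. Result expressed as RLA of compound/RLA of DMSO.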

[4] = biological target: T2, Progesterone receptor (Homo sapiens) (UniProt P06401); assay: Antagonist activity at human PR in T47D cells assessed as MMTV-driven transactivation at 5 uM by luciferase reporter assay relative to progesterone; format: functional, cell-based; set-up: scale not given: the % may be the effect or the level left
T2 sequence (whole entry): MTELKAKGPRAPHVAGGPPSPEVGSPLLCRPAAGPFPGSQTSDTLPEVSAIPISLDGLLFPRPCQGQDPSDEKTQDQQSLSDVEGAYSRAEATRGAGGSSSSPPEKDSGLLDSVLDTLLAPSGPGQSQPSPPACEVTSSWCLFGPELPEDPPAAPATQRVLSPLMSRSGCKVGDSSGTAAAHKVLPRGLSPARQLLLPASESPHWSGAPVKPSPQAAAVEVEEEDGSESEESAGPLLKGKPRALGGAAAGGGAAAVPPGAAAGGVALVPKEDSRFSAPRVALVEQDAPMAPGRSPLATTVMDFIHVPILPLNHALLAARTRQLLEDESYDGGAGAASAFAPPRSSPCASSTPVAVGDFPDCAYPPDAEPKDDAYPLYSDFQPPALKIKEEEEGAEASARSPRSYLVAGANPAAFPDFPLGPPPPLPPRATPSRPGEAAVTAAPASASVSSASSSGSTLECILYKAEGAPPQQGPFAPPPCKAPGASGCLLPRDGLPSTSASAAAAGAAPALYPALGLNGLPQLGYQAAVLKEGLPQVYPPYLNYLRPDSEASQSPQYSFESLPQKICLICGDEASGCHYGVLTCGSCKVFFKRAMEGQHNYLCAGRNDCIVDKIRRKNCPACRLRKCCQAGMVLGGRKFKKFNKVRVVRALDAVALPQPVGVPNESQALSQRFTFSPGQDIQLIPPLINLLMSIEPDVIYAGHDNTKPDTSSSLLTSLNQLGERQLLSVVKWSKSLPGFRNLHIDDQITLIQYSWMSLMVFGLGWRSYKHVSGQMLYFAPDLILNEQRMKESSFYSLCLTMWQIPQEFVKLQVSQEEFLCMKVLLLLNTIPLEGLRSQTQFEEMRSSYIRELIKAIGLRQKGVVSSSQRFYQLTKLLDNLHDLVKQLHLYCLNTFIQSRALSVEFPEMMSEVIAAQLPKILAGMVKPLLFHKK
Summary of the method: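 T47D cells in phenol red-free RPMI + 10% charcoal-stripped FBS, 3 × 10⁵ cells/well in triplicate. After 24 h, transfected with pCMV-hPR, pMMTV-Luc reporter and pCMV-β normaliser. Treated for 24 h in the presence of 1 nM progesterone. MMTV-driven luciferase measured on lysate and normalised to β-galactosidase luminescence.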

[5] = biological target: T1, Estrogen receptor (Homo sapiens); assay: Agonist activity at human recombinant ERalpha expressed in MCF7 cells assessed as ERE-driven transactivation at 2.5 uM by luciferase reporter assay relative to DMSO; format: functional, cell-based
Summary of the method: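 MCF-7 cells in phenol red-free DMEM with 10% charcoal-stripped FBS, plated in triplicate, transfected 24 h later with pCMV-hERa, 3x-ERE-TATA-Luc and pCMV-b. Test compound (2.5 µM) or DMSO added after transfection; lysed after 24 h. Luciferase normalized to b-galactosidase; reported as ratio of compound RLA to DMSO RLA, mean of three determinations.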

[6] = test system: MDA-MB-231; assay: Cell viability of estrogen receptor negative MDA-MB-231 cells at 5 uM after 48 hrs by MTT assay relative to DMSO; format: functional, Homo sapiens; summary of the method: as §1
[7] = test system: MCF7; assay: Cell viability of estrogen receptor positive MCF7 cells at 5 uM after 48 hrs by MTT assay relative to DMSO; format: functional, Homo sapiens; summary of the method: as §1

SMILES	relative binding affinity (RBA) [1]	Activity [2]	further results
CCCCCCCCNC(=O)CCCCCCCCCCOC[C@@H]1Cc2ccccc2CN1C(=O)c1cccc(F)c1	0.177	inactive	–
CCCCNC(=O)CCCCCCCCCCOC[C@@H]1Cc2ccccc2CN1C(=O)c1ccc(OC)cc1	0.14	inactive	–
CCCCNC(=O)CCCCCCCCCCOC[C@@H]1Cc2ccccc2CN1C(=O)c1ccc(F)cc1	0.264	inactive	–
CCCCNC(=O)CCCCCCCCCCOC[C@@H]1Cc2ccccc2CN1C(=O)c1cccc(Cl)c1	0.156	inactive	Activity [3]: Active; Activity [4]: 54%
CCCCNC(=O)CCCCCCCCCCOC[C@@H]1Cc2ccccc2CN1C(=O)c1cccc(C)c1	0.156	inactive	Activity [5]: Active
C[C@]12CC[C@@H]3c4ccc(O)cc4C[C@@H](CCCCCCCCC[S+]([O-])CCCC(F)(F)C(F)(F)F)[C@H]3[C@@H]1CC[C@@H]2O (stereo not given in full)	–	–	Activity [4]: 48%
CCCCNC(=O)CCCCCCCCCCOC[C@@H]1Cc2ccccc2CN1C(=O)c1ccccc1F	0.225	inactive	–
CC/C(=C(\c1ccccc1)c1ccc(OCCN(C)C)cc1)c1ccccc1 [TAMOXIFEN]	–	inactive	Activity [6]: 0.65; Activity [7]: 0.43
CCCCNC(=O)CCCCCCCCCCOC[C@@H]1Cc2ccccc2CN1C(=O)c1cccc(OC)c1	0.192	inactive	–
CCCCNC(=O)CCCCCCCCCCOC[C@@H]1Cc2ccccc2CN1C(=O)c1ccc(C)cc1	0.132	inactive	Activity [5]: Active
CCCCNC(=O)CCCCCCCCCCOC[C@@H]1Cc2ccccc2CN1C(=O)c1cccc(F)c1	0.287	inactive	–
CCCCNC(=O)CCCCCCCCCCOC[C@@H]1Cc2ccccc2CN1C(=O)c1ccc(O)cc1	1.79	inactive	–
CCCCNC(=O)CCCCCCCCCCOC[C@@H]1Cc2ccccc2CN1C(=O)Cc1cccc(F)c1	0.267	inactive	Activity [5]: Active
CCCCNC(=O)CCCCCCCCCCOC[C@@H]1Cc2ccccc2CN1C(=O)c1cccc(O)c1	5	inactive	Activity ([6]; Homo sapiens): inactive; Activity [7]: 0.48
